Tests used:
Glutamate NMDA receptor [1] = assay: Displacement of [3H]MK-801 from rat brain NMDA receptor
Method in brief: (§1)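 [³H]MK-801 at 5 nM is bound to rat brain membranes, with the co-agonists glutamic acid and glycine added. Incubation lasts 2 h, close to equilibrium. Nonspecific binding is binding to closed channels: no glutamate or glycine, with D-APV and 5,7-DCKA added. The standard buffer is 50 mM Tris, switched to 10 mM Tris for buffer-sensitive inhibition. Replicate counts are given per value.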

Glutamate NMDA receptor [2] = assay: Displacement of [3H]MK-801 from NMDA receptor in rat brain in presence of 100 uM spermine; type: tissue-based; method in brief: as §1
Glutamate NMDA receptor [3] = assay: Displacement of [3H]MK801 from rat brain NMDA receptor in presence of 30 uM spermine; method in brief: as §1
Glutamate NMDA receptor [4] = assay: Stimulation of [3H]MK-801 binding to rat brain NMDA receptor; method in brief: as §1

| SMILES | IC50 (Glutamate NMDA receptor [1]) [µM] | spermine attenuation ratio (Glutamate NMDA receptor [2]) | spermine attenuation ratio (Glutamate NMDA receptor [3]) | EC50 (Glutamate NMDA receptor [4]) [nM] |
| --- | --- | --- | --- | --- |
| Cc1cc(CCCCN)sc1CCCCCCCCN | 1.62 | 3.9 |  |  |
| CCc1cc(CCCCN)sc1CCCCCCCCN | 3.23 | 2.67 |  |  |
| NCCCCc1ccc(CCCCN(CC[C@@H](N)Cc2ccccc2)Cc2ccccc2)s1 | 9.62 |  | 1.66 |  |
| NCCCCCCCCCCCCCCN | 5.28 | 6.94 |  |  |
| NCCCCC#CCCCCCCCCN | 6.73 | 5.38 |  |  |
| NCCCCCCCCc1ccc(CCCCN)cc1 | 0.87 | 7.95 |  |  |
| Cc1cc(CCCCCCCCN)sc1CCCCN | 1.08 | 4.07 |  |  |
| NCCCCc1ccc(Cc2ccc(CCCCN)s2)s1 | 1.76 |  | 16.8 |  |
| N=C(N)NCCCCCCc1ccc(CCNC(=N)N)s1 | 1.04 |  | 23.4 |  |
| N=C(N)NCCCCCCCCc1ccc(CCCCNC(=N)N)s1 | 0.77 |  | 3.95 |  |
| CN(C)CCCCCCCCc1ccc(CCCCN(C)C)s1 | 358 | 2.79 |  |  |
| CCCNCCCCCCCCc1ccc(CCCCNCCC)s1 | 114 | 2.98 |  |  |
| C=CCNCCCCCCCCc1ccc(CCCCNCC=C)s1 | 13.3 | 6.57 |  |  |
| c1ccc(CNCCCCCCCCc2ccc(CCCCNCc3ccccc3)s2)cc1 | 8.67 | 0.98 |  |  |
| NCCCCc1ccc(CCOCCOCCN)s1 | 4.2 |  | 16.8 |  |
| NCCCCc1ccc(CCNC(=O)CNC(=O)CN)s1 | 111 |  | 5.48 |  |
| NCCCCc1ccc(CCCCNC(=O)C(CN)c2ccccc2)s1 (stereo unspecified) | 11.7 |  | 10.1 |  |
| NCCCCc1ccc(CCCCN(Cc2ccccc2)C(=O)C[C@@H](N)Cc2ccccc2)s1 | 13.4 |  | 1.71 |  |
| NCCCCc1ccc(CCCCNC(=O)CC(N)c2ccccc2)s1 (stereo unspecified) | 6.81 |  | 15 |  |
| NCCCCCCCCNC(=O)CCN | 53 |  | 75 |  |
| N=C(N)NCCCCCCCc1ccc(CCCNC(=N)N)s1 | 0.74 |  | 7.47 |  |
| NCCCCCCCCCCCCN | 7.05 |  | 34.6 |  |

Other lines, results leading:

| IC50 (Glutamate NMDA receptor [1]) [µM] | spermine attenuation ratio (Glutamate NMDA receptor [2]) | spermine attenuation ratio (Glutamate NMDA receptor [3]) | EC50 (Glutamate NMDA receptor [4]) [nM] | SMILES |
| --- | --- | --- | --- | --- |
| 0.54 | 8.84 | 15.1 |  | NCCCCCCCCc1ccc(CCCCN)s1 |
| 0.63 | 9.07 |  |  | NCCCCCCCCc1ccc(CC2CCNCC2)s1 |
| 2.48 | 8.58 |  |  | CNCCCCCCCCc1ccc(CC2CCNCC2)s1 |
| 15.2 | 7.67 |  |  | CN(C)CCCCCCCCc1ccc(CC2CCNCC2)s1 |
| 0.31 |  | 6.29 |  | N=C(N)NCCCCCCCCc1ccc(CCCNC(=N)N)s1 |
| 5.3 | 7.7 |  |  | CNCCCCCCCCc1ccc(CCCCNC)s1 |
| 5.2 |  | 29 |  | NCCCCc1ccc(CCCCNCCCN)s1 |
| 282 |  |  | 1900 | NCCCCc1ccc(CCNCCNCCN)s1 |
| 2.21 |  | 65.4 |  | CC(N)CC(=O)NCCCCc1ccc(CCCCN)s1 (stereo unspecified) |
| 24.7 |  | 10.3 |  | CC(CN)C(=O)NCCCCc1ccc(CCCCN)s1 (stereo unspecified) |
| 5.47 |  | 9.57 |  | NCCCCCCCCc1ccc(CCCN)s1 |
| 1.19 |  | 51.4 |  | NCCCCc1ccc(CCCCNC(=O)CCN)s1 |
| 1.13 | 2.96 |  |  | NCCCCCCCCc1ccc(Cc2ccccc2CN)s1 |
